A1 inh = caspase 3/7 activation in MEF A1-2A-BIM cells, primary screen, A1 inhibitor project, cell-based, luminescence, HTS. Caspase-Glo 3/7 luminescence, 3 h; percent of clofoctol response, vehicle zero. caspase activation, % (concentration not given with the values). 0.066% of 330,000 active. AID 2462, 2010;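 active = over half of replicate activation scores above 10%, or exactly half above 10 with the replicate mean above 10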
XBP1 UPR activ = activators of adaptive XBP1 UPR arm, primary screen, cell-based, CHO-XBP1 luciferase reporter, luminescence, uHTS. 0.33% of 330,000 active. activation, % at 20 µM. IRE1-XBP1 UPR activation; percent of tunicamycin response, DMSO as zero. AID 463104, 2010;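 active = versus positive control, 20 µM dose yields 30% or more activation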;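 also: 100% = tunicamycin at 10 µg/mL and 0% = DMSO only wells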
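Test system: CHO-XBP1 luciferase reporter cells | Buffer or medium: Serum-containing F12 medium, 10% FBS | Schedule: 6 h compound exposure at 37 °C, 5% CO2 | Detection: Steady-Glo luciferase glow luminescence, 10 min after reagent addition | Read-out basis: Activation, % of tunicamycin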
UPR CHOP act = activators of apoptotic CHOP UPR arm, primary screen, cell-based, CHO-CHOP luciferase reporter, luminescence, uHTS | UPR activation; percent of tunicamycin response over DMSO baseline | activation, % at 10 µM | 0.34% of 330,000 active | AID 449763, 2010;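 active = at 10 µM dose, activation of 40% or more, normalized to positive control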;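 also: 100% = tunicamycin at 10 µg/mL and 0% = DMSO alone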
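System: CHO-CHOP luciferase reporter cell line; amount: 500 cells/well; buffer or medium: F12 medium containing 10% fetal bovine serum; incubation: 6 h compound exposure at 37 °C after overnight seeding; measured by: luciferase luminescence after 10 min with Steady-Glo reagent; evaluation: % reporter activation, DMSO baseline versus tunicamycin full activation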
CHOP inhibitor = inhibitors of CHOP promoter induction, primary screen, cell-based, unfolded protein response, luciferase reporter | CHO-K1 CHOP-promoter luciferase, tunicamycin-induced, 15-18 h | inhibition, % at 10 µM | 3.8% of 220,000 active | AID 2732, 2010;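 active = compounds that reduced the stress-induced luciferase reporter signal by more than about 70% of percent inhibition, limit read from the data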;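 also: 0% = tunicamycin plus vehicle and 100% = wells without tunicamycin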
* marks the source's active call; other numbers are inactive results; ! = not confirmed by another sample. The sample as a whole holds a higher share of hits than the screen did.

Screening Cc1cc2ncn(C(=O)c3c(-c4c(Cl)cccc4Cl)noc3C)c2cc1C returned A1 inh 0, XBP1 UPR activ -2, UPR CHOP act -3 and CHOP inhibitor 74*.
Screening CCc1ccc(S(=O)(=O)ON2C(=O)c3ccccc3C2=O)cc1 returned XBP1 UPR activ -5, UPR CHOP act 1 and CHOP inhibitor 95*.
Screening Cc1ccc2c(c1)-c1c(ssc1=S)C(C)(C)N2C(=O)c1ccco1 returned A1 inh 1, XBP1 UPR activ 2, UPR CHOP act 0 and CHOP inhibitor 15.
For CCCCCCCC(=O)N/N=C(\C)c1ccc(N)cc1 the results were A1 inh 0, XBP1 UPR activ -5, UPR CHOP act -1 and CHOP inhibitor 0.
For CC1(C)CC2CC(C)(CN2C(=O)c2cc(-c3ccccc3O)on2)C1 (stereo not drawn) the results were A1 inh 0, XBP1 UPR activ 1, UPR CHOP act 3 and CHOP inhibitor 76*.
For O=C1NC(=O)/C(=C/c2cccc([N+](=O)[O-])c2)N1 the results were A1 inh 1, XBP1 UPR activ -4, UPR CHOP act -1 and CHOP inhibitor 11.
Screening O=C(CS(=O)c1ccc(C(F)(F)F)cc1[N+](=O)[O-])Oc1ccccc1 (stereo not drawn) returned A1 inh 9.2*, XBP1 UPR activ 0, UPR CHOP act 16 and CHOP inhibitor 88*.
CCOc1ccc(N=C2SCC(=O)N2CC)cc1 was read as A1 inh -1, XBP1 UPR activ -3 and UPR CHOP act 0.
C/C(=N\NC(=O)c1nnn(-c2nonc2N)c1-c1ccc2c(c1)OCO2)c1ccc(C)cc1 was read as A1 inh 1, XBP1 UPR activ -1 and UPR CHOP act 0.
CCC(=O)Oc1oc(-c2ccccc2)nc1C=Nc1ccccc1OC was read as A1 inh -1, XBP1 UPR activ 1, UPR CHOP act 4 and CHOP inhibitor 93*.
Screening COc1ccc(Nc2nc(OC)nc(N3CCN(c4ccc(OC)cc4)CC3)n2)cc1 returned CHOP inhibitor 77*.
For O=C(NCC1CCCCN1)c1cc(OCC(F)(F)F)ccc1OCC(F)(F)F (stereo not drawn) the results were A1 inh 0, XBP1 UPR activ -8, UPR CHOP act -1 and CHOP inhibitor 74*!.
`O=[N+]([O-])c1cc(C(F)(F)F)ccc1Oc1cccnc1[N+](=O)[O-]` gave A1 inh -1, XBP1 UPR activ 1, UPR CHOP act 0 and CHOP inhibitor 20.
`c1ccc(OCc2noc(CN3CC[C@@H]4CCCC[C@H]4C3)n2)cc1` gave A1 inh 0, XBP1 UPR activ 1, UPR CHOP act 0 and CHOP inhibitor 75*.
Cc1cc(OC(C)C)c2c(-c3ccccc3)cc(=O)oc2c1 was read as A1 inh -1, XBP1 UPR activ 0, UPR CHOP act -1 and CHOP inhibitor 79*.
Screening CCc1c(C)nc2cc(-c3cc(OC)cc(OC)c3)nn2c1N1CCCC1 returned A1 inh 0, XBP1 UPR activ 7, UPR CHOP act 0 and CHOP inhibitor 92*.
O=C1CC2(CCN(C(=O)c3ccccc3Cl)CC2)Oc2ccccc21 was read as A1 inh 1, XBP1 UPR activ -2 and UPR CHOP act 1.
For C=CCOc1cccc(C(=O)Nc2ncn[nH]2)c1 the results were A1 inh 2, XBP1 UPR activ -3 and UPR CHOP act 2.
Cc1ccc(C(=O)/C=C/c2c[nH]c3ccccc23)cc1 was read as A1 inh -1, XBP1 UPR activ -1, UPR CHOP act 6 and CHOP inhibitor 81*.
`C/C(=N\NC(=O)c1cc(C)nc2ccccc12)c1ccncc1` gave A1 inh 0, XBP1 UPR activ -2 and UPR CHOP act 2.
`COC(=O)c1c(NC(=O)COC(=O)c2ccc(C)s2)sc2c1CCCCC2` gave A1 inh 0, XBP1 UPR activ 2, UPR CHOP act 0 and CHOP inhibitor 72*.
CCn1cc(C(=O)N2CCCC(CO)(Cc3ccccc3C)C2)cn1 (stereo not drawn) was read as A1 inh -1, XBP1 UPR activ -2 and UPR CHOP act 2.
For COc1ccc(C(=O)N(C)Cc2ccccn2)cc1OC1CCN(C(C)C)CC1 the results were A1 inh -1, XBP1 UPR activ -2 and UPR CHOP act 0.
Screening CC(Oc1ccc(Cl)cc1Cl)C(=O)Nc1ccc2oc(-c3ccncc3)nc2c1 (stereo not drawn) returned A1 inh 0, XBP1 UPR activ 1, UPR CHOP act -1 and CHOP inhibitor 74*.
CC(=O)c1ccc(NC(=O)COC(=O)c2c3c(nc4ccccc24)/C(=C\c2cccs2)CCC3)cc1 was read as A1 inh 0, XBP1 UPR activ -4, UPR CHOP act 5 and CHOP inhibitor 77*.
For O=C1N/C(=C/c2ccc(N3CCOCC3)o2)C(=O)N1c1cccc(Cl)c1 the results were A1 inh inconclusive, XBP1 UPR activ 3, UPR CHOP act 27 and CHOP inhibitor 34.
`Cc1cc(C)nc(SCc2ccc(C(=O)N/N=C/c3ccncc3)cc2)n1` gave A1 inh 0, XBP1 UPR activ 4, UPR CHOP act -1 and CHOP inhibitor -9.
Cc1cccc(Nc2nc(N)c([N+](=O)[O-])c(NCc3ccco3)n2)c1 was read as A1 inh 0, XBP1 UPR activ 3, UPR CHOP act 6 and CHOP inhibitor 96*.
Screening O=C(O)CN1C(=O)C(=O)N(Cc2ccccc2F)C1=O returned A1 inh -1, XBP1 UPR activ 1 and UPR CHOP act 1.
For CCOC(=O)C1=C(Cc2ccc(OC)cc2)C(=O)c2ccccc2C1=O the results were CHOP inhibitor 95*.
`Cc1cccc(C(CC(=O)N2CCCCC2)c2ccccc2)c1O` (stereo not drawn) gave A1 inh 0, XBP1 UPR activ -5 and UPR CHOP act 1.
Screening Cc1cc([N+](=O)[O-])ccc1-c1ccc(C2Nc3ccccc3C(=O)N2O)o1 (stereo not drawn) returned A1 inh 0, XBP1 UPR activ 0, UPR CHOP act 1 and CHOP inhibitor 76*.
CC1CCN(c2nc3ccc(C(=O)NCCCN4CCCCC4)cc3s2)CC1 was read as A1 inh 0, XBP1 UPR activ 3 and UPR CHOP act 0.
For COc1ccc(-c2nc(CSCC(=O)NCc3ccc4c(c3)OCO4)c(C)o2)cc1 the results were A1 inh -1, XBP1 UPR activ 2, UPR CHOP act -4 and CHOP inhibitor 80*.
`COc1ccc(S(=O)(=O)Nc2ccc3c(c2)C(=O)N([C@H](C)CO)C[C@H](C)[C@@H](CN(C)C(=O)NC2CCCCC2)O3)cc1` gave A1 inh -1, XBP1 UPR activ 0 and UPR CHOP act 0.
`COc1cc(CN2CCN(S(=O)(=O)c3ccccc3)CC2)cc(OC)c1OC` gave A1 inh 0, XBP1 UPR activ -4 and UPR CHOP act 2.

Screening results (PubChem)
